Rows were chosen to be rich in hits. Some 9.8% of all compounds tested hit in one or more screens of this group.
Lmaj promast: Leishmania major promastigote growth inhibition | Leishmania major promastigotes, resazurin fluorescence viability | 200,000 tested, 9% active | inhibition, % at 10 µM | AID 1063; in the data active = inhibition above about 50%;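 note: promastigotes grown with compound for 44 hours at 28 °C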
PMI act: phosphomannose isomerase (human) activation. P34949. purified human PMI, coupled resazurin fluorescence, 20 min; active compounds read high; 1 = vehicle control, 0 substrate-free wells. activation factor at 20 µM. 190,000 tested, 0.005% active. AID 1214;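 active = activation factor of 2 or more at 20 µM, relative to plate controls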
Calpain2 inh: blocks pig calpain II enzyme activity | purified calpain II, fluorogenic peptide substrate, 30 min | inhibition, % at 16 µM | 220,000 tested, 0.37% active;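 active = inhibition above about 50%, limit read from the data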
WT yeast gro inh: growth inhibition of WT yeast, mitochondrial fusion screen | AID 1362 | mitochondrial fusion phenotypic screen, WT strain | 190,000 tested, 2.1% active | inhibition, % at 10 µM; in the data active = inhibition above about 58%; tested in S. cerevisiae
PMI act satM6P: activators of human phosphomannose isomerase at near-saturating mannose 6-phosphate | P34949 | coupled PMI enzyme assay, resazurin fluorescence, 20 min; active compounds read high; 1 = untreated enzyme, 0 = substrate-free blank | activation factor at 20 µM | 190,000 tested, 0.34% active;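 active = activation factor of 2 or more at 20 µM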
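Material: human phosphomannose isomerase with PGI, G6PDH, diaphorase coupling enzymes; amount: PMI at 15 ng/mL final; also added: Mannose-6-phosphate 1.0 mM (near-saturating) plus 0.22 mM NADP+; incubation: enzyme reaction with compound 20 min at room temperature; signal: resorufin fluorescence (Ex 544/Em 590 nm) from resazurin via diaphorase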
Rad51 HR inh: blocks human Rad51 in homologous recombination | inhibition, % at 10 µM | Q06609 | 200,000 tested, 0.085% active | hRad51 DNA strand exchange, fluorescence dequenching;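 active = inhibition above 40% at the single screening dose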;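 note: 0% = DMSO control wells and 100% = blanks with heterologous ssDNA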
Target sequence (Q06609 whole entry, looked up): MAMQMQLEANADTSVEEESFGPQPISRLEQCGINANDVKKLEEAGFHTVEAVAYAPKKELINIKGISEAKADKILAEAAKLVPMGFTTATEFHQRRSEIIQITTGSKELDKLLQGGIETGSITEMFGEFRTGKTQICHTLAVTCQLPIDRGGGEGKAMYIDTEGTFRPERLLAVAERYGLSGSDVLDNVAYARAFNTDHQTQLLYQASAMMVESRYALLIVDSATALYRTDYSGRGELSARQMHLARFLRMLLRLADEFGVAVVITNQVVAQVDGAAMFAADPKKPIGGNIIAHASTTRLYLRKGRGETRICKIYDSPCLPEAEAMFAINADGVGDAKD
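material = hRad51 filaments on single-stranded DNA | reagent = Donor/quencher-labelled 47-bp dsDNA substrate | compound = 10 µM final, single point | schedule = strand-exchange reaction 15 min at room temperature | measured by = fluorescein emission 520 nm, excitation 485 nm | read-out basis = % inhibition versus plate control and blank means | benchmarks = plate controls and plate blanks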
The depositor's hits bear a star; . = no result shown.

SMILES | Lmaj promast | PMI act | Calpain2 inh | WT yeast gro inh | PMI act satM6P | Rad51 HR inh
O=C(CSc1nnc(-c2ccccc2)c2ccccc12)NCC1CCCO1 (centres undefined) | 6 | 1.2 | -8 | 1 | 1.1 | -3
CC(=O)c1ccc(OCC(O)CN2CCC(C)CC2)cc1 (centres undefined) | 88* | 1 | 0 | 4 | 1 | -2
c1ccc(Nc2nc(NCC3CCCO3)c3ccccc3n2)cc1 (centres undefined) | 99* | 1.1 | -9 | 32 | 1 | 11
O=C(Nc1cnn(Cc2ccc(F)cc2)c1)c1cc2nc(-c3ccco3)cc(C(F)(F)F)n2n1 | -1 | 1 | 91* | -4 | 1 | 0
CCC(C)NC(=O)CN(c1ccc2c(c1)OCO2)S(=O)(=O)c1c(C)n[nH]c1C (centres undefined) | 0 | 0.9 | -38 | 15 | 0.9 | 5
CCOC(=O)N1CCN(C(=S)Nc2ccc(C)cc2)CC1 | -8 | 1 | -1 | 0 | 1 | 4
O=[N+]([O-])c1ccc(Sc2cccc3cccnc23)c([N+](=O)[O-])c1 | 96* | 1 | 19 | 7 | 1 | .
O=C(c1cc(C(=O)NCCc2ccccc2)c(=O)n(CCc2ccccc2)c1)c1cc(Cl)ccc1O | 98* | 1 | -48 | 6 | 1 | -3
O=C(N/N=C\c1ccc(-c2ccccc2[N+](=O)[O-])o1)C1COc2ccccc2O1 (centres undefined) | 52* | 0.7 | -6 | 26 | 0.4 | -3
CCOc1cc(CNc2ccc3cn[nH]c3c2)ccc1OC | 79* | 0.7 | -33 | -8 | 1.1 | 4
Cc1ccc(-c2nnc(SCC(=O)N3CCOCC3)nc2-c2ccc(C)cc2)cc1 | 98* | 1 | 25 | 74* | 1 | 0
CCOc1c(Nc2ccc(C(C)C)cc2)c(=O)c1=O | . | . | 4 | . | . | -5
Cc1ccc(CNS(=O)(=O)c2ccc3c(c2)n(C)c(=O)c(=O)n3C)cc1 | 99* | 1 | -52 | -4 | 1 | 6
COc1ccc(OC)c(/C=N/N(C)c2ccccc2)c1 | 60* | 0.9 | -11 | 27 | 0.9 | -2
CCOC(=O)c1sc2nc(Cc3ccc(Cl)cc3)[nH]c(=S)c2c1C | 18 | 1.2 | 21 | 6 | 1.1 | 2
CCOC(=O)c1c(-c2ccc(F)cc2)csc1NC(=O)C1CCCO1 (centres undefined) | 5 | 0.8 | 5 | 40 | 0.9 | .
O=C(NCc1ccc2c(c1)OCO2)C1CCCN1C(=O)Nc1cccc(Cl)c1 (centres undefined) | 99* | 1 | -3 | 0 | 1 | 5
O=C1CC(N(CCc2ccccc2)C(=S)Nc2ccccc2)C(=O)N1c1ccc(Br)cc1 (centres undefined) | 37 | 0.7 | -10 | 70* | 0.9 | 2
CS(=O)(=O)c1ncc(CO)n1Cc1ccccc1 | -6 | 1.1 | 15 | 2 | 1.1 | -17
O=C(/C=C/c1ccncc1)c1ccc(NC(=O)c2ccccc2F)cc1 | 100* | 1 | -12 | -5 | 1 | -8
CCOc1cccc(CNc2ccc(O)cc2)c1OCc1ccc(Cl)cc1 | 100* | 0.5 | 12 | 18 | 0.4 | -3
O=C(NCCCn1ccnc1)c1cc(-c2ccc3c(c2)OCO3)on1 | 43 | 1 | 7 | -17 | 0.9 | -3
COc1ccc(C(c2nnnn2C2CCCC2)N2CCC(C)CC2)c(OC)c1 (centres undefined) | 99* | 0.9 | -14 | 26 | 0.9 | -2
Cc1ccc(S(=O)(=O)Oc2ccc(/C=N/N=C3/NC(=O)C(CC(=O)O)S3)cc2)cc1 (centres undefined) | . | 1 | . | . | 1 | .
Cc1ccc(C(=O)Nc2nnc(-c3ccco3)o2)cc1 | 12 | 0.8 | -3 | 17 | 0.9 | 2
SMILES | Lmaj promast | PMI act | Calpain2 inh | WT yeast gro inh | PMI act satM6P | Rad51 HR inh
COc1cc(C(=O)O)nc(OC)n1 | -6 | 1.2 | 0 | 0 | 1.1 | -1
COc1ccc(Sc2ccc(/C=C3\C(=O)NN(c4ccccc4)C3=O)o2)cc1 | 56* | 0.9 | -21 | 22 | 0.8 | 1
OCCC1CN(Cc2ccc3c(c2)CCO3)CCN1Cc1ccc(F)cc1 (centres undefined) | 75* | 0.9 | 20 | 2 | 1 | .
Nc1nonc1C(=O)N/N=C/c1cc(Br)ccc1O | 99* | 1 | -36 | 28 | 1.1 | -85
Cc1cc(N2CCN(C)CC2)nc2ccc(NC(=S)N3CCN(c4ccc(Cl)cc4)CC3)cc12 | 100* | 0.8 | -80 | 97* | 0.6 | 2
N#CCC(=O)NNC(=S)Nc1ccccc1C(F)(F)F | 12 | 1.1 | -11 | -4 | 1.1 | 41*
CCC(C)c1ccc(NC(=S)Nc2ccc(OC)c(OC)c2)cc1 (centres undefined) | 1 | 0.8 | 13 | 72* | 0.6 | 7
COc1ccc(-n2c(C)cc(/C=N/Nc3nnc(C)n3N)c2C)cc1 | 14 | 1 | 22 | 0 | 1.1 | .
O=C(c1coc(=O)c(Br)c1)N1CCC(C(O)(c2ccccc2)c2ccccc2)CC1 | . | . | -21 | . | . | 4
Cc1c(C(=O)Oc2cccc3cccnc23)oc2ccccc12 | 98* | 0.8 | -10 | -5 | 0.5 | .
S=C(c1cn(CCOc2cccc3ccccc23)c2ccccc12)N1CCCC1 | 95* | 1 | -45 | 31 | 1 | 26
O=C(CCC1CCCN(C(=O)C2(c3ccccc3)CC2)C1)N1CCN(c2ccccn2)CC1 (centres undefined) | 7 | . | -29 | -5 | . | -3
Cc1ccc(N(CC(=O)O)S(C)(=O)=O)cc1 | -1 | 1 | -6 | -11 | 1 | 10
CC(=O)c1cccc(S(=O)(=O)NCC2CCCCC2)c1 | -5 | 0.9 | 18 | -10 | 1 | -13
O=C(CCC(=O)c1cccs1)NCC(=O)Nc1ccc(F)c(F)c1F | -2 | 0.9 | -18 | 3 | 0.9 | 7
CC(C)Cn1c(=O)c(C(=O)Nc2ccccc2S(N)(=O)=O)c(O)c2ccccc21 | -6 | 1 | -235 | 73* | 1 | -1
CCc1ccc(C(=O)/C=C/c2ccc([N+](=O)[O-])o2)cc1 | 100* | 1 | -45 | 60* | 1.1 | -27
CC(=O)N1CCC(=NNc2ccnc3cc(Cl)ccc23)CC1 | 86* | 1.7 | -11 | 27 | 2.3* | -3
CCN1CCc2c(sc(NC(=S)NC(=O)c3ccco3)c2C(N)=O)C1 | . | . | -6 | . | . | -26
CS(=O)c1nc(-c2ccc(Br)cc2)cc(-c2ccccc2)c1C#N (centres undefined) | 100* | 0.9 | -58 | 7 | 0.9 | -5
CCc1ccc(NC(=S)N(Cc2cccnc2)Cc2ccco2)cc1 | 100* | 1.1 | -8 | 8 | 1.1 | 6
COc1ccccc1/C=N/NC(=O)CN(C1=NS(=O)(=O)c2ccccc21)c1ccccc1 | 45 | 1 | -77 | -1 | 1.1 | 1
C=CCN(CC=C)C(=S)NC(=O)Cc1cccc2ccccc12 | -8 | 0.8 | -41 | 65* | 0.9 | -1
Clc1ccc(OCCn2ccnc2)c(Cl)c1 | 25 | 0.9 | 1 | 6 | 1 | .
